Compounds with a hit are over-represented: about 3.4% of the library has one in this group of screens.
VIM-2 inhibitor: blocks Pseudomonas aeruginosa VIM-2 metallo-beta-lactamase. inhibition, % at 5.6 µM. 290,000 tested, 0.89% active. purified VIM-2, nitrocefin hydrolysis, epi-absorbance fluorescence;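 active = inhibition above the mean of all tested compounds plus 3 SD, cutoff set per screening run, cut at about 7.5% in these data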;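 note: red hydrolysis product quenches plate fluorescence so inhibitors raise well fluorescence; 0% = enzyme with DMSO and 100% = DMSO without enzyme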
MEKK2 WT-MEK5: raises or lowers MEK5 binding to wildtype human MEKK2 PB1 domain; Q9Y2U5; bead flow cytometry, Alexa488-MEK5 binding to MEKK2 WT; actives lie on both sides; binding response (% of control), % at 10 µM; 290,000 tested, 1.1% active; in the data active = binding response below about 67% or above about 130%
MEKK2mut PB1 HTS: signal of MEK5 binding to mutant human MEKK2 PB1 domain; percent response, % at 10 µM; 290,000 tested, 0.35% active; bead flow cytometry, Alexa488-MEK5 binding to MEKK2 mutant; in the data active = percent response above about 24%, passing the limit was not always enough
IMP-1 inh: blocks Pseudomonas aeruginosa IMP-1 metallo-beta-lactamase | purified IMP-1, nitrocefin hydrolysis, epi-absorbance fluorescence | inhibition, % at 5.6 µM | 290,000 tested, 0.45% active | AID 1556;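 active = inhibition above the mean plus 3 SD of all compounds in the same screening run, cut at about 4.5% in these data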;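 note: 0% = IMP-1 with DMSO and 100% = DMSO wells lacking enzyme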
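System: Purified recombinant IMP-1 metallo-beta-lactamase enzyme | Measured by: Fluorescence quenching readout, ex 480/em 530 nm | Replication: Singlicate | Incubation: 15 min preincubation plus 25 min reaction at 25 °C | Evaluation: Percent inhibition from optical density relative to buffer-blank wells | Benchmarks: DMSO with and without IMP-1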
MEKK3 PB1 HTS: raises or lowers MEK5 binding to the human MEKK3 PB1 domain; 290,000 tested, 1.4% active; binding response (% of control), % at 10 µM; AID 1529; bead-based flow cytometry, Alexa488-MEK5 binding to MEKK3; actives lie on both sides; 0 = blocked by unlabeled MEK5, 100 = vehicle; Q99759;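 active = binding response more than 3 SD above or below the average of its plate-row segment, actives on both sides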;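 note: Alexa488 bead fluorescence after subtracting the streptavidin-only scavenger bead signal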
Target sequence (Q99759 whole entry, looked up, the tested form may be a part): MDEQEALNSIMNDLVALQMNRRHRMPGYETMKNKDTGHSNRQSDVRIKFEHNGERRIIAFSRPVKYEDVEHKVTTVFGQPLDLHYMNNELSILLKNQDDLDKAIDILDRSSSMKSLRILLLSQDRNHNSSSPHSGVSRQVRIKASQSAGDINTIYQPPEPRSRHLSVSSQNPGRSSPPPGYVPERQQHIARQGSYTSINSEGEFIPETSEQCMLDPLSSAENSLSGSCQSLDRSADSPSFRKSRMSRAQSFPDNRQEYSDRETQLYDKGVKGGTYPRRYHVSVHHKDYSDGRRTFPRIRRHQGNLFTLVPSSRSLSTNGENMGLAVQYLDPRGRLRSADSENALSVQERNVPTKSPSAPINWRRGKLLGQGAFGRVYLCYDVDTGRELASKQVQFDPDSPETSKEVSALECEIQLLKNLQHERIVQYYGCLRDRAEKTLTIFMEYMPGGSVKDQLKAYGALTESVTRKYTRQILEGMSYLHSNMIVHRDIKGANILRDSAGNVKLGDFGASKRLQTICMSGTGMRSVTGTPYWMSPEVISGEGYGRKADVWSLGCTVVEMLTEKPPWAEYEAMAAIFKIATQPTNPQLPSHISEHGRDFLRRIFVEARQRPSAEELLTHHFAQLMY
VIM-2 inh confirm: VIM-2 inhibition, confirmation assay; shares compounds with IMP-1 inh; purified VIM-2 enzyme, nitrocefin absorbance; 200 tested, 73% active; inhibition, % at 5.6 µM; in the data active = inhibition above about 8%;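 note: 0% = enzyme with vehicle and 100% = no enzyme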
TEM-1 counter: blocks E. coli TEM-1 beta-lactamase, VIM-2 IMP-1 counter-screen; shares compounds with IMP-1 inh; nitrocefin absorbance inhibition; inhibition, % at 5.6 µM; 200 tested, 50% active; AID 2184; in the data active = inhibition above about 0.66%
IMP-1 confirm: confirmation of P. aeruginosa IMP-1 metallo-beta-lactamase inhibitors; AID 2189; 200 tested, 60% active; purified IMP-1 enzyme, absorbance substrate hydrolysis; inhibition, % at 5.6 µM; shares compounds with IMP-1 inh; in the data active = inhibition above about 4.9%;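 note: 0% = enzyme with vehicle and 100% = vehicle without enzyme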
Numbers without * were called inactive; · = no result shown.

SMILES | VIM-2 inhibitor | MEKK2 WT-MEK5 | MEKK2mut PB1 HTS | IMP-1 inh | MEKK3 PB1 HTS | VIM-2 inh confirm | TEM-1 counter | IMP-1 confirm
O=C1CSC(=S)N1/N=C/c1cc(Br)c(O)c(Br)c1 | 13* | 88 | -7 | 23* | 92 | 26* | 3.6* | 37*
Cc1[nH]c2ccccc2c1/C=C/c1cc[n+](C)cc1 | 10* | · | · | 9.0* | · | 17* | 0 | 3
Cn1ccnc1SCC(=O)n1c2c(c3ccccc31)CCCC2 | 29* | 101 | 2 | 5.7* | 106 | 8.5* | -4 | -1
COCCn1c(N)c(Sc2ccccc2)c(=O)[nH]c1=O | 1 | 95 | -5 | -4 | 103 | · | · | ·
CC(C)n1cc(/C=C/c2cc[n+](C)cc2)c2ccccc21 | 18* | 106 | -3 | 12* | 98 | 14* | 6.7* | 8.4*
COC(=O)C1=C(N)Oc2cc(C)n(C)c(=O)c2C1c1ccc(Cl)cc1 (configuration not stated) | 0 | 95 | -3 | -1 | 95 | · | · | ·
CCn1c(C)cc(/C=C2\NC(=O)N(Cc3ccccc3)C2=O)c1C | -5 | 98 | 0 | -2 | 101 | · | · | ·
O=P(O)(O)COc1ccccc1P(=O)(c1ccccc1)c1ccccc1 | 12* | 107 | 2 | 5.3* | 107 | 16* | -4 | -5
CCOC(=O)/C=c1\s/c(=C\c2ccc(C#N)cc2)c(=O)n1CC(=O)NCc1ccco1 | -2 | 93 | -1 | -4 | 91 | · | · | ·
CCOC(=O)c1c(NC(=O)C2c3ccccc3Oc3ccccc32)sc(C(N)=O)c1C | -3 | · | · | -5 | · | · | · | ·
Cc1ccc2c(c1)N(CCCC(=O)Nc1cccc(C(F)(F)F)c1)C(=O)CO2 | 1 | 107 | 2 | -1 | 104 | · | · | ·
COc1ccc(-n2c(-c3ccco3)n[nH]c2=S)cc1 | 2 | 92 | -4 | -4 | 93 | · | · | ·
CC(=O)Oc1ccc2c(c1)Oc1cc(OC(C)=O)ccc1C21OC(=O)c2ccccc21 | 143* | 74 | -67 | 140* | 80 | 14* | 3.3* | 4.7*
C=CCCC(=O)Nc1nc(C)c(-c2csc(Nc3ccc(Cl)cc3Cl)n2)s1 | -4 | 108 | 2 | -2 | 103 | · | · | ·
CC(C)(C)C1C=C(Sc2ccccc2)C(=O)O1 (configuration not stated) | 8.8* | 96 | -1 | 51* | 104 | -1 | -3 | 15*
N#CC(C#N)=C1C=C2C=C(N3CCCCC3)CCC2CC1 (configuration not stated) | 48* | 86 | -6 | 58* | 100 | 62* | 87* | 58*
CN(C)c1ccc(/C=N/N(CCO)C2=NS(=O)(=O)c3ccccc32)cc1 | 42* | 106 | 3 | 18* | 105 | 40* | 42* | 30*
C/C(=N\O)c1ccc2c3c([nH]c2c1)CCCC3 | 23* | 100 | 1 | 8.6* | 102 | 37* | -3 | 4.8*
CCOc1ccc(/C=c2\sc3nc(-c4ccco4)nn3c2=O)cc1OCC | 0 | 105 | 13 | 1 | 105 | · | · | ·
NS(=O)(=O)c1ccc(NC(=O)c2cccc(N3C(=O)c4ccccc4C3=O)c2)cc1 | 9.6* | 90 | -7 | 25* | 91 | 3 | -2 | 17*
CCN1/C(=C/C=C/c2oc3ccc4ccccc4c3[n+]2CC)Oc2ccc3ccccc3c21 | 13* | · | · | 33* | · | 9.9* | 18* | 14*
COC(=O)c1sccc1NC(=O)c1ccc(C#N)cc1 | 16* | 99 | 0 | 32* | 102 | 14* | 0 | 22*
O=C(Nn1c(=O)[nH]c2ccsc2c1=O)c1ccccc1 | -2 | 73 | -8 | -2 | 79 | · | · | ·
CCOC(=O)C1=C(C)NC(=O)NC1C1CC=CCC1 (configuration not stated) | -2 | 100 | 1 | -1 | 98 | · | · | ·
N#CC1=C(N)Oc2c(O)cc3ccccc3c2C1c1ccsc1 (configuration not stated) | 8.1* | 105 | 11 | 4.6* | 106 | 0 | -5 | -3
SMILES | VIM-2 inhibitor | MEKK2 WT-MEK5 | MEKK2mut PB1 HTS | IMP-1 inh | MEKK3 PB1 HTS | VIM-2 inh confirm | TEM-1 counter | IMP-1 confirm
O=[n+]1c2c(n([O-])c3ccccc31)CCCC2 | 13* | 103 | 7 | 35* | 100 | 0 | -1 | -3
Cc1cnc(NC(=O)CSc2nc3ccccc3s2)s1 | -2 | 102 | 1 | -2 | 101 | · | · | ·
Oc1ccc(Cn2ccnc2)c2cccnc12 | 10* | 107 | -5 | 26* | 101 | 21* | -3 | 44*
Clc1ccc(OCCN2CCOCC2)cc1Cl | -1 | 110 | 4 | 0 | 109 | · | · | ·
O=c1ccc2c(-c3ccccc3)c3ccc(O)cc3oc-2c1 | 81* | 108 | -48 | 84* | 74 | 101* | 152* | 96*
Clc1ccc(OCCCCN2CCCCC2)cc1 | 0 | 106 | 2 | 1 | 101 | · | · | ·
Cc1cc(N2CCC(C(N)=O)CC2)nc(-c2ccccc2)n1 | 1 | 98 | 2 | -4 | 100 | · | · | ·
CCOc1ccc(NC(=O)c2c(NC(=O)CN3CCN(C)CC3)sc3c2CCC3)cc1 | 9.6* | 120 | 6 | 4.7* | 102 | 16* | -3 | 2
Cc1ccc(NC(=O)Cn2cnc3cc([N+](=O)[O-])ccc3c2=O)c(Cl)c1 | -2 | 104 | 1 | -5 | 101 | · | · | ·

Screening results as filed in PubChem.
